Screening data from PubChem BioAssay.
SR-BI DiI inh: inhibitors of SR-BI mediated HDL lipid uptake, primary screen, ldlA[mSR-BI] cells, fluorescence, single point. Scavenger receptor class B member 1 (Mus musculus), Q61009. ldlA[mSR-BI] CHO cells, DiI-HDL uptake fluorescence, 3 h. inhibition, % at 12.5 µM. 0.96% of 320,000 active. AID 488896, 2010;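 active means mean replicate inhibition of at least 70% and a set share of replicates each scoring 70 or more; inconclusive means meets just one of the two criteria; inactive means fails both criteria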
Target sequence (Q61009 whole entry, looked up): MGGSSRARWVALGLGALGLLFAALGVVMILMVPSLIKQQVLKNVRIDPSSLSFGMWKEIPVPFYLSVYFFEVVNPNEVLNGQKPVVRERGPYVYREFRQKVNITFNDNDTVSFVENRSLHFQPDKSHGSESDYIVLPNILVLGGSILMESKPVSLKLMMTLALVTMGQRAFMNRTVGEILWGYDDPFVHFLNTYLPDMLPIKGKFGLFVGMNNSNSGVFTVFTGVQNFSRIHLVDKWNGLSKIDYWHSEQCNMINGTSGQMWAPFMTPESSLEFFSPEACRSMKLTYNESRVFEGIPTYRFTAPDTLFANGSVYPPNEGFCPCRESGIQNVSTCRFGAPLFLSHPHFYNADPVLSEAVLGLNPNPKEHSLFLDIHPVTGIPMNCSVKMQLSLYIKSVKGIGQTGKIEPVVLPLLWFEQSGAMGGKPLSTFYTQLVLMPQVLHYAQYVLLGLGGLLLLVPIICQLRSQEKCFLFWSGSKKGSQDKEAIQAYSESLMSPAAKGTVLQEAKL
SR-BI DiI-HDL act: activators of SR-BI mediated DiI-HDL uptake, primary screen, ldlA[mSR-BI] CHO cells, DiI fluorescence; 3 h; 100 = double the neutral-control signal; activation, % at 12.5 µM; 0.096% of 320,000 active;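 active means mean replicate activation of at least 60% and every replicate at or above 60%; inconclusive means mean or all-replicate condition met, but not both; inactive means mean below 60% and not all replicates reaching 60%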
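System: LDL receptor-deficient CHO ldlA cells overexpressing murine SR-BI | Timing: 3 h uptake period with compound, 37 °C | Medium: HEPES-buffered (25 mM, pH 7.4) F12 plus 0.5% BSA | Dosing: Single-point compound dose | Signal: Bottom-read fluorescence, 550/595 nm | Read-out: Retained DiI signal reflecting DiI-HDL uptake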
FXN GAA850 act: FXN promoter activators, primary screen, cell-based, luciferase luminescence, HEK293 lucGAA850. 0.56% of 360,000 active. activation, % at 6 µM. HEK293 lucGAA850 FXN promoter luciferase reporter, 24 h; percent of 10 µM SAHA response;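 active means activation above the average of all compounds screened plus 3 SD, cutoff fixed separately per campaign, cut at about 7.5% in these data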
GASC-1 inh: inhibitors of GASC-1 histone demethylase, primary screen, biochemical, fluorescence, DELFIA europium; Lysine-specific demethylase 4C (Homo sapiens), Q9H3R0; GST-JMJD2C(1-420) H3K9me3 demethylation; inhibition, % at 2.35 µM; 0.069% of 330,000 active; AID 2099, 2009;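 active means more than half of a compound's replicate wells show inhibition beyond 50%, single wells judged on their own value; inconclusive means some, but no more than half, of replicates pass 50% inhibition; inactive means no replicate passes 50% inhibition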;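 further: signal counts dimethyl H3K9 product captured on neutravidin plate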
AHR act: AHR activators, primary screen, cell-based, luminescence, luciferase reporter, human; AHR-responsive luciferase reporter cells; AID 2796, 2010; 2.5% of 320,000 active; Aryl hydrocarbon receptor (Homo sapiens), P35869; activation, % at 5 µM; in the data active means activation above about 47%
A number is an active result; – = inactive; ? = inconclusive; · = no result shown. Rows were chosen to be rich in hits. Some 3.7% of all compounds tested hit in one or more screens of this group.

SMILES	SR-BI DiI inh	SR-BI DiI-HDL act	FXN GAA850 act	GASC-1 inh	AHR act
CN1C(=S)SC(/[N+]([O-])=C/c2c(F)cccc2Cl)C1(C)C (configuration not stated)	·	·	–	–	–
O=C(Nc1ncc2c(n1)-c1ccccc1OC2)c1cccc([N+](=O)[O-])c1	–	–	–	–	–
O=C(Oc1ccc(/C=N/NC(=O)c2ccccn2)cc1)c1ccc(Br)cc1	–	–	–	–	–
C/C(=N\Nc1nncc2ccccc12)c1ccc(O)cc1	–	–	–	–	–
C=CCNC(=O)c1cc2c(=O)n3cccc(C)c3nc2s1	–	–	–	–	–
CCOc1cccc(CNCCO)c1OCc1ccc(Cl)cc1Cl	–	–	–	–	–
COc1ccccc1CNC(=O)c1cnc2sccn2c1=O	–	–	–	–	53.1
CCSc1nnc(NC(=O)/C=C/c2ccco2)s1	–	–	–	–	60
O=c1c(Cl)c(N/N=C/c2ccc(Cl)cc2)cnn1-c1ccccc1	–	–	–	–	50
Cc1ccc(-c2cc(N)n(Cc3ccc(Cl)cc3)n2)cc1	–	–	–	–	56
NC(=O)COC(=O)c1ccc2c(c1)S(=O)(=O)c1ccccc1C2=O	–	–	–	–	–
CCOc1ccc(C(=O)OCC(=O)NCCCc2ccccc2)cc1	–	–	–	–	–
CN(C(=O)COC(=O)c1cc(S(=O)(=O)N2CCOCC2)ccc1Cl)C1CCS(=O)(=O)C1 (configuration not stated)	–	–	–	–	–
CCOC(=O)c1sc(NN=C(C(=O)OC)C(=O)OC)c(C(=O)OCC)c1C	74	–	–	–	–
CCSc1nnc(NC(=O)c2ccc3ccccc3n2)s1	–	–	–	–	64
CCOc1ccc(CCNC(=O)CCCn2c(=O)c3cccn3c3cccnc32)cc1OCC	76.4	–	–	–	–
O=C(O)CC(c1ccccc1)N1C(=O)c2cccc([N+](=O)[O-])c2C1=O (configuration not stated)	–	–	–	–	–
COCCn1c(SCC(=O)NCC2CCCO2)nc2c([nH]c3ccccc32)c1=O (configuration not stated)	–	–	–	–	59
CCN(CC)CCNC(=O)CN1C(=O)CSc2ccc(S(=O)(=O)N3CCOCC3)cc21	·	·	–	·	·
Cc1nc2ccccc2nc1N/N=C/c1ccc(O)cc1	·	·	–	–	76
O=C(Nc1ccc(Oc2ccc(NC(=O)Nc3ccccc3Cl)cc2)cc1)Nc1ccccc1Cl	·	·	–	–	–
CC(=O)Oc1ccc2nc(CN3C(=O)c4ccc([N+](=O)[O-])cc4C3=O)oc(=O)c2c1	–	–	–	–	–
CCOC(=O)N1CCN(C/C(Cl)=C/c2ccccc2)CC1	–	–	–	–	–
CCNc1nc(NC(C)C)nc(SCCOC(=O)c2ccccc2)n1	–	–	–	–	–
CCOc1cccc(/C=C/c2ccc3cccc(O)c3n2)c1OC	–	–	–	–	76
SMILES	SR-BI DiI inh	SR-BI DiI-HDL act	FXN GAA850 act	GASC-1 inh	AHR act
CC(C)(C)OC(=O)C[C@H]1C/C=C\C[C@@H](CC(=O)N(CCO)Cc2ccccc2)C(=O)N[C@@H](Cc2ccccc2)COC1=O	–	–	–	–	–
CCN(CC)C(=O)COc1ccc(-c2nnc(Nc3ccc(OC)c(C(=O)NC)c3)c3ccccc23)cc1	87	–	–	–	–
CCOC(=O)NC(=O)COC(=O)c1ccc(Sc2ncn[nH]2)c([N+](=O)[O-])c1	–	–	–	–	–
CC1=NN(C(N)=S)C(=O)C1N=Nc1ccc(F)cc1 (configuration not stated)	–	–	–	–	·
COc1ccccc1NC(=O)CSc1ccc2nnc(-c3ccncc3)n2n1	–	–	–	–	–
CCOC(=O)Cc1c(C)nc2cc(-c3ccc(Cl)cc3)[nH]n2c1=O	–	–	–	–	58
O=C1CCC/C1=C/Nc1ccc2c(c1)OCO2	–	–	–	–	73
Cc1ccc(C(=O)Cn2c(C(=O)O)cc3ccccc32)cc1	–	–	–	–	59
C[C@@H](OC(=O)c1[nH]cnc1C(=O)NCc1ccc(CNC(=O)OC(C)(C)C)cc1)c1ccccc1	–	–	–	·	–
CCCCC(=O)Nc1cccc(-c2csc(-c3ccccc3)n2)c1	–	–	–	–	69
O=c1[nH]c(N/N=C\c2ccc3c(c2)OCO3)nc2ccccc12	–	–	–	–	57
CC(=O)Nc1ccc(-n2nnnc2SCC(=O)NCc2cccs2)cc1	–	–	–	–	–
CCc1nnc(NC(=O)c2nc(S(=O)(=O)Cc3ccc(C)cc3)ncc2Cl)s1	–	64	–	–	–
O=S(=O)(Nc1cccc(Br)c1)c1cccc2nsnc12	–	–	–	–	–
CN(C)c1ccc(NC(=O)c2sc(SCC(=O)Nc3nccs3)nc2N)cc1	–	–	–	–	78
COc1ccc(-c2cc(C#N)nc(N3CCN(C)CC3)n2)cc1	–	–	–	–	73
CCCCn1c(N)c(N(CC(C)C)C(=O)CCNC(=O)c2ccc([N+](=O)[O-])cc2)c(=O)[nH]c1=O	–	–	–	·	·
CN(C)/C=N/c1c(C#N)cnn1-c1ncnc2sc(-c3ccccc3)cc12	–	–	–	–	57.7
CC(C)CN1CC(=O)N2C(c3ccccc3)c3[nH]c4ccccc4c3C[C@H]2C1=O (some centres not stated)	78.4	–	–	–	–
COc1cc(C(=O)NC(C)C2CC3CCC2C3)ccc1OC(F)F (configuration not stated)	–	–	–	–	–
O=C(CCc1ccccc1)NNC(=O)c1ccccc1Br	–	–	–	–	–
O=C(Nc1ccc(F)cc1)c1cc2ccccc2o1	–	–	–	–	72
COc1ccc(C2/C=C\CC(NC(=O)OCC3c4ccccc4-c4ccccc43)CC(=O)N2Cc2ccccc2F)cc1 (configuration not stated)	–	–	–	·	·
CCN(CC)c1ccc(S(=O)(=O)N2CCCCC2)cc1NC(=O)C1CCC1	–	–	–	–	–
COc1cccc(C(=O)N/N=C2/SCC(=O)N2CCc2ccc(OC)c(OC)c2)c1	–	–	–	–	–
COc1cc(/C=N/NC(N)=S)ccc1OC(=O)c1ccc(C)cc1	74	–	–	–	–
O=S(=O)(Nc1ccc(-n2cnnn2)cc1)c1cccc(F)c1	–	–	–	·	·
CCOC(=O)Nc1sc(C)c(C)c1C(=O)OCC	–	–	–	–	–
CC(c1ccco1)N(C(=O)C12CC3CC(CC(C3)C1)C2)c1ccccn1 (configuration not stated)	–	–	–	–	–
